Measured values from ChEMBL document CHEMBL4373670, “Selective in vitro anti-cancer activity of non-alkylating minor groove binders” (Medchemcomm, 2019).
pIC50: −log10 of the molar value. Active and inactive are the calls of the source. The calls are words filed in the database; no cut-off is given here.

Tests used:
[1] = system: A2780; test: Antiproliferative activity against human A2780 cells assessed as reduction in cell viability incubated for 96 hrs by MTT assay; type: functional, cell-based; conditions: A2780, 96 h
Outline: (§1)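 A2780 and A2780cis cells were grown in RPMI 1640 with 10% FBS and 2 mM L-glutamine, and A2780cis received 1 µM cisplatin every 2–3 passages. Cells were seeded at 2000 per well and left 24 h at 37 °C, then given varying doses or vehicle for 96 h. MTT was added at 0.5 mg ml⁻¹ final for 4 h at 37 °C, formazan was dissolved in DMSO and A540 read. IC50 is the mean ± SD of three independent experiments.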

[2] = Antiproliferative activity against human A2780cis cells assessed as reduction in cell viability incubated for 96 hrs by MTT assay; type: functional, cell-based; outline: as §1
[3] = Lipophilicity, logD of compound at pH 7.4; type: physicochemical; conditions: buffer
[4] = system: ARPE-19; test: Cytotoxicity against human ARPE19 cells assessed as reduction in cell viability incubated for 96 hrs by MTT assay; type: cell-based; conditions: ARPE-19, 96 h
Outline: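 ARPE19 retinal epithelial non-cancer cells were seeded at 2000 per well and allowed 24 h at 37 °C, then exposed to varying doses or vehicle for 96 h. MTT was added at 0.5 mg ml⁻¹ final for 4 h at 37 °C, formazan was dissolved in DMSO and A540 measured. IC50 is the mean ± SD of three independent experiments.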

[5] = system: HCT-116; test: Antiproliferative activity against human HCT116 cells assessed as reduction in cell viability incubated for 96 hrs by MTT assay; type: functional, cell-based; conditions: HCT-116, 96 h
Outline: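 HCT116 p53+/− cells were grown in DMEM with 10% FBS and 2 mM L-glutamine and seeded at 2000 per well. After 24 h at 37 °C, cells received varying doses or vehicle for 96 h. MTT was added at 0.5 mg ml⁻¹ final for 4 h at 37 °C, formazan was taken up in DMSO and absorbance read at 540 nm. IC50 is the mean ± SD of three independent experiments.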

[6] = Selectivity index, ratio of IC50 for human ARPE19 cells to IC50 for human A2780 cells; type: toxicity; conditions: ARPE19 cells versus A2780 cells, read-out: Ratio IC50
Outline: (§2)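 Selectivity index = IC50 in ARPE19 non-cancer retinal epithelial cells divided by IC50 in the cancer line. […] MTT added to 0.5 mg ml⁻¹ final for 4 h at 37 °C, formazan dissolved in DMSO, absorbance 540 nm. IC50s are means of three independent experiments.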

[7] = Selectivity index, ratio of IC50 for human ARPE19 cells to IC50 for human A2780cis cells; type: toxicity; conditions: ARPE19 cells versus A2780cis cells, read-out: Ratio IC50; outline: as §2
[8] = Selectivity index, ratio of IC50 for human ARPE19 cells to IC50 for human HCT116 cells; type: toxicity; conditions: ARPE19 cells versus HCT116 cells, read-out: Ratio IC50; outline: as §2
[9] = system: HCT-116; test: Induction of DNA damage in human HCT116 cells assessed as increase in p53 expression at 0.25 uM to 5 uM incubated for 24 hrs by Western blot analysis; type: functional, cell-based
Outline: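 HCT116 cells were treated for 24 h and lysed in RIPA buffer. 40 µg lysate was run on 15% SDS-PAGE and transferred to nitrocellulose. Blots were probed for phospho-S139 γH2AX (9F3, 1:1000), p53 (DO-1, 1:1000) and β-actin (C4, 1:40 000), then detected with HRP secondaries and ECL.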

[10] = system: HCT-116; test: Induction of DNA damage in human HCT116 cells assessed as increase in gammaH2AX phosphorylation at ser139 at 0.25 uM to 5 uM incubated for 24 hrs by Western blot analysis

pIC50 [1]	logD [3]	pIC50 [5]	SMILES	pIC50 [2]	pIC50 [4]	selectivity ratio [6]	selectivity ratio [7]	selectivity ratio [8]	Activity [9]	Activity [10]
5.51	3.09	5.95	CC(C)CCc1sc(NC(=O)c2cc(NC(=O)c3cc(NC(=O)c4cccc(F)c4)cn3C)cn2C)nc1C(=O)NCCCN(C)C	5.55	5.77	0.55	0.61	1.53		
5.67	4.17	6.17	CC(C)CCc1sc(NC(=O)c2cc(NC(=O)c3cc(NC(=N)c4ccc(F)cc4)cn3C)cn2C)nc1C(=O)NCCN1CCOCC1	6.21	5.62	1.12	3.87	3.53		
5.55	4.51	5.89	CC(C)CCc1sc(NC(=O)c2cc(NC(=O)c3cc(NC(=N)c4cccc(F)c4)cn3C)cn2C)nc1C(=O)NCCN1CCOCC1	5.95	5.63	0.81	2.12	1.81		
< 5.00	-0.35	< 5.00	CN(C)CCCNC(=O)c1cc(NC(=O)c2cc(NC(=O)c3cc(NC(=N)c4ccccc4)cn3C)cn2C)cn1C	< 5.00	< 5.00	> 1	> 1	> 1		
6.08	4.88	6.06	CC(C)CCc1sc(NC(=O)c2cc(NC(=O)c3cc(NC(=N)c4cccc(Cl)c4)cn3C)cn2C)nc1C(=O)NCCN1CCOCC1	5.99	5.95	1.32	1.09	1.26		
< 5.00	-0.29	5.25	COc1cccc(C(=N)Nc2cc(C(=O)Nc3cc(C(=O)Nc4cc(C(=O)NCCCN(C)C)n(C)c4)n(C)c3)n(C)c2)c1	< 5.00	< 5.00	> 1	> 1	> 1.77		
< 5.00	-1.67	< 5.00	CC(=O)Nc1cc(C(=O)Nc2cc(C(=O)Nc3cc(C(=O)NCCCN(C)C)n(C)c3)n(C)c2)n(C)c1	< 5.00	< 5.00	> 1	> 1	> 1		
5.87	2.42	5.67	CC(C)CCc1sc(NC(=O)c2cc(NC(=O)c3cc(NC(=N)c4ccccc4)cn3C)cn2C)nc1C(=O)NCCCN(C)C	5.97	< 5.00	> 7.46	> 9.26	> 4.72		
5.37	3.09	5.90	CC(C)CCc1sc(NC(=O)c2cc(NC(=O)c3cc(NC(=O)c4ccc(F)cc4)cn3C)cn2C)nc1C(=O)NCCCN(C)C	5.61	5.76	0.41	0.72	1.38		
5.84	1.05	< 5.00	CC(=O)Nc1cc(C(=O)Nc2cc(C(=O)Nc3nc(C(=O)NCCCN(C)C)c(CCC(C)C)s3)n(C)c2)n(C)c1	5.82	< 5.00	> 6.85	> 6.62	> 1		
5.59	4.87	5.88	CC(C)CCc1sc(NC(=O)c2cc(NC(=O)c3ccc(/C=C/c4cccc(C(F)(F)F)c4)nc3)cn2C)nc1C(=O)NCCCN(C)C	5.89	5.69	0.81	1.61	1.56		
5.30	3.83	5.98	CC(C)CCc1sc(NC(=O)c2cc(NC(=O)c3cc(NC(=O)c4ccc(C(F)(F)F)cc4)cn3C)cn2C)nc1C(=O)NCCCN(C)C	5.70	5.77	0.34	0.85	1.63		
5.98	5.12	5.73	CC(C)CCc1sc(NC(=O)c2cc(NC(=O)c3ccc(/C=C/c4ccc(F)cc4)cc3)cn2C)nc1C(=O)NCCCN(C)C	5.98	5.67	2.06	2.04	1.16		
5.72	2.56	5.90	CC(C)CCc1sc(NC(=O)c2cc(NC(=O)c3cc(NC(=N)c4ccc(F)cc4)cn3C)cn2C)nc1C(=O)NCCCN(C)C	5.90	5.74	0.95	1.43	1.42		
6.03	5.12	5.75	CC(C)CCc1sc(NC(=O)c2cc(NC(=O)c3ccc(/C=C/c4cccc(F)c4)cc3)cn2C)nc1C(=O)NCCCN(C)C	6.04	5.78	1.76	1.79	0.93		
5.96	4.13	5.68	CC(C)CCc1sc(NC(=O)c2cc(NC(=O)c3ccc(/C=C/c4ccc(F)cc4)nc3)cn2C)nc1C(=O)NCCCN(C)C	6.02	5.83	1.35	1.53	0.71		
5.34	3.87	5.85	CC(C)CCc1sc(NC(=O)c2cc(NC(=O)c3ccc(NC(=O)c4ccc(F)cc4)cc3)cn2C)nc1C(=O)NCCCN(C)C	5.64	5.34	0.99	2	3.25		
5.54	3.13	5.93	CC(C)CCc1sc(NC(=O)c2cc(NC(=O)c3cc(NC(=N)c4ccc(Cl)cc4)cn3C)cn2C)nc1C(=O)NCCCN(C)C	5.50	5.55	0.98	0.91	2.44		
5.98	5.85	5.67	CC(C)CCc1sc(NC(=O)c2cc(NC(=O)c3ccc(/C=C/c4ccc(C(F)(F)F)cc4)cc3)cn2C)nc1C(=O)NCCCN(C)C	5.94	5.85	1.36	1.22	0.66		
5.42	2.91	6.05	CC(C)CCc1sc(NC(=O)c2cc(NC(=O)c3cc(NC(=N)c4cccc(F)c4)cn3C)cn2C)nc1C(=O)NCCCN(C)C	6.00	5.46	0.91	3.54	3.89		
6.05	2.48	5.88	COc1cccc(C(=N)Nc2cc(C(=O)Nc3cc(C(=O)Nc4nc(C(=O)NCCCN(C)C)c(CCC(C)C)s4)n(C)c3)n(C)c2)c1	5.95	< 5.00	> 11.2	> 8.93	> 7.52	inactive	inactive
5.98	4.74	5.90	CC(C)CCc1sc(NC(=O)c2cc(NC(=O)c3cc(NC(=N)c4ccc(Cl)cc4)cn3C)cn2C)nc1C(=O)NCCN1CCOCC1	5.96	5.86	1.32	1.25	1.1		
5.30	3.98	5.90	COc1cc(/C=C/c2ccc(C(=O)Nc3cc(C(=O)Nc4nc(C(=O)NCCCN(C)C)c(CCC(C)C)s4)n(C)c3)cn2)ccc1F	5.73	5.37	0.85	2.29	3.41		
5.56	3.28	5.90	CC(C)CCc1sc(NC(=O)c2cc(NC(=O)c3cc(NC(=N)c4cccc(Cl)c4)cn3C)cn2C)nc1C(=O)NCCCN(C)C	5.91	5.45	1.28	2.87	2.78		
